# Published values gathered from unrelated publications.
# Pancreatic alpha-amylase: Pancreatic alpha-amylase (Homo sapiens, UniProt P04746)
# CYP3A7: Cytochrome P450 3A7 (CYP3A7, Homo sapiens, UniProt P24462)
# PDE4C: 3',5'-cyclic-AMP phosphodiesterase 4C (PDE4C, Homo sapiens, UniProt Q08493)
# ALB: Albumin (ALB, Bos taurus, UniProt P02769)
Compound,target,test,conditions,quantity,value
Oc1ccc([C@@H]2c3c(O)cc(O)cc3[C@@H]3c4c(cc(O)c5c4[C@@H]2[C@H](c2ccc(O)cc2)[C@H]5c2cc(O)cc4c2[C@@H](c2cc(O)cc(O)c2)[C@H](c2ccc(O)cc2)O4)O[C@H]3c2ccc(O)cc2)cc1,Pancreatic alpha-amylase,"enzyme activity, inhibitor",,IC50,6.1 µM
O=C(C=Cc1ccccc1)Nc1cc(-c2ccnc(N3CCC(O)CC3)c2)ccn1,"Retinoic acid receptor RXR-alpha (RXRA, Homo sapiens, UniProt P19793)","binding, SPR",,Kd,0.78 µM
COc1ccc2c(O[C@@H]3C[C@H]4C(=O)N[C@]5(C(=O)NS(=O)(=O)C6CC6)C[C@H]5/C=C\CCCCN(C)C(=O)[C@@H]4C3)cc(-c3nc(C(C)C)cs3)nc2c1C,CYP3A7,"enzyme activity, inhibitor, mass spectrometry",5 min,IC50,16.1 µM
CCc1c(C)nc(-c2ccc(Cl)s2)nc1Nc1ccc(CC(=O)O)cc1,PDE4C,"enzyme activity, inhibitor, FP",,IC50,~63 µM
CCN(CC)c1ccc(/C=N/c2ccc(F)c(Cl)c2)c(O)c1,Pancreatic alpha-amylase,"enzyme activity, inhibitor, absorbance",,IC50,190 µM
CC(C)C[C@H](NC(=O)[C@H](CC(N)=O)NC(=O)[C@H](Cc1c[nH]c2ccccc12)NC(=O)[C@@H](NC(=O)[C@H](Cc1ccc(O)cc1)NC(=O)[C@H](Cc1ccc(O)cc1)NC(=O)[C@H](CO)NC(=O)[C@H](CCCNC(=N)N)NC(=O)[C@H](Cc1c[nH]cn1)NC(=O)[C@@H](N)Cc1c[nH]c2ccccc12)[C@@H](C)O)C(=O)O,ALB,"binding, SPR",,Kd,3.99 µM
CCN(CC)c1ccc(/C=N/c2ccccc2F)c(O)c1,Pancreatic alpha-amylase,"enzyme activity, inhibitor, absorbance",,IC50,255 µM
O=C1CCc2ccccc2O1,"Carbonic anhydrase 9 (CA9, Homo sapiens, UniProt Q16790)","enzyme activity, inhibitor, stopped-flow",,Ki,4.1 µM
CC(C)(C)OC(=O)N[C@H]1CCCCC/C=C\[C@@H]2C[C@@]2(C(=O)NS(=O)(=O)C2CC2)NC(=O)[C@@H]2C[C@@H](OC(=O)N3Cc4cccc(F)c4C3)CN2C1=O,CYP3A7,"enzyme activity, inhibitor, mass spectrometry",5 min,IC50,21.9 µM
CN(C)C(=O)c1cc2cnc(Nc3ccc(N4CCNCC4)cn3)nc2n1C1CCCC1,PDE4C,"enzyme activity, inhibitor, TR-FRET",,IC50,4.4 µM
C[C@@H](O)[C@H](NC(=O)[C@H](Cc1ccc(O)cc1)NC(=O)[C@H](Cc1ccc(O)cc1)NC(=O)[C@H](CO)NC(=O)[C@H](CCCNC(=N)N)NC(=O)[C@H](Cc1c[nH]cn1)NC(=O)[C@@H](N)Cc1c[nH]c2ccccc12)C(=O)N[C@@H](Cc1c[nH]c2ccccc12)C(=O)N[C@@H](CC(N)=O)C(=O)O,ALB,"binding, SPR",,Kd,6.12 µM
N=c1c[n+](N2CCOCC2)[n-]o1,"NAD-dependent protein deacylase sirtuin-5, mitochondrial (SIRT5, Homo sapiens, UniProt Q9NXA8)","enzyme activity, inhibitor, HPLC",,IC50,8 µM
CC(C)(C)[C@@H]1NC(=O)O[C@@H]2CCC[C@H]2OC/C=C/C(F)(F)c2nc3ccccc3nc2O[C@@H]2C[C@@H](C(=O)N[C@]3(C(=O)NS(=O)(=O)C4(C)CC4)C[C@H]3C(F)F)N(C2)C1=O,CYP3A7,"enzyme activity, inhibitor, mass spectrometry",5 min,IC50,12.1 µM
OC[C@H]1O[C@@H](Oc2cc3c4c(c2)[C@@H]([C@@H]2c5cc(O)cc6c5[C@@H](c5cc(O)cc(O)c5[C@H]2c2ccc(O)cc2)[C@H](c2ccc(O)cc2)O6)[C@H](c2ccc(O)cc2)c2c(O)cc(O)cc2[C@H]4[C@H](c2ccc(O)cc2)O3)[C@H](O)[C@@H](O)[C@@H]1O,Pancreatic alpha-amylase,"enzyme activity, inhibitor",,IC50,> 100 µM
CCN(CC)c1ccc(/C=N/c2ccc(Cl)cc2)c(O)c1,Pancreatic alpha-amylase,"enzyme activity, inhibitor, absorbance",,IC50,63.5 µM
